# Several values for one entry are separate records, joined by “and”; a condition that tells them apart may be missing. Equal entries are not always repeated.
# Assays:
# Assay type in all cases: toxicity, cell-based
# [1] = test system: U2OS; experiment: Multiplex assay against U2OS; conditions: human, number of replicates 2
# How it was run: (§1)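 Cells were classed with CellPathfinder machine-learning gating, first as Hoechst high-intensity objects or normal cells, then (normal cells) as healthy, pyknosed or fragmented nuclei, and finally (pyknosed cells) as mitotic or apoptotic. Staining of live cells at seeding used Hoechst33342, BioTracker Green Microtubule Cytoskeleton Dye, MitoTracker Red and Annexin V Alexa Fluor 680, with imaging on a CQ1 microscope at 37°C and 5% CO2 after compound addition. Tubulin, mitochondrial-mass and membrane-permeability phenotypes are per cents of healthy-nucleus cells.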
# [2] = test system: HEK-293T; experiment: Multiplex assay against HEK293T; conditions: human, number of replicates 2; how it was run: as §1
# [3] = test system: Fibroblast; experiment: Multiplex assay against human fibroblast; conditions: number of replicates 2; how it was run: as §1
# [4] = 12 h, 1 µM, compound concentration 1 uM
# [5] = 12 h, 10 µM, compound concentration 10 uM
# [6] = 24 h, 1 µM, compound concentration 1 uM
# [7] = 24 h, 10 µM, compound concentration 10 uM
# [8] = 48 h, 1 µM, compound concentration 1 uM
# [9] = 48 h, 10 µM, compound concentration 10 uM
structure (smiles),measurement,setting,value
Br.Cc1cccc(C2CN(C)CCc3c2cc(O)c(O)c3Cl)c1 (stereo not given),Population Apoptotic (%),[1]; [4],80% and 65%
same,Population Healthy Nuclei (%),[1]; [4],61% and 87%
same,Population Hoechst High Intensity Objects (%),[1]; [4],0%
same,Population Membrane Permeable-Phenotype (%),[1]; [4],0%
same,Population Mitochondria Different-Phenotype (%),[1]; [4],0%
same,Population Mitotic Cells (%),[1]; [4],20% and 35%
same,Population Normal (%),[1]; [4],100%
same,Population Pyknosed Nuclei (%),[1]; [4],10% and 7%
same,Population Tubulin-Different-Phenotype (%),[1]; [4],51% and 83%
same,Population Fragmented Nuclei (%),[1]; [5],4% and 14%
same,Population Healthy Nuclei (%),[1]; [5],88% and 80%
same,Population Hoechst High Intensity Objects (%),[1]; [5],0%
same,Population Membrane Permeable-Phenotype (%),[1]; [5],1% and 0%
same,Population Mitochondria Different-Phenotype (%),[1]; [5],1% and 0%
same,Population Mitotic Cells (%),[1]; [5],41% and 100%
same,Population Normal (%),[1]; [5],100%
same,Population Pyknosed Nuclei (%),[1]; [5],7% and 4%
same,Population Tubulin-Different-Phenotype (%),[1]; [5],88% and 35%
same,Population Apoptotic (%),[1]; [6],56% and 50%
same,Population Healthy Nuclei (%),[1]; [6],91% and 73%
same,Population Hoechst High Intensity Objects (%),[1]; [6],0%
same,Population Membrane Permeable-Phenotype (%),[1]; [6],0% and 3%
same,Population Mitochondria Different-Phenotype (%),[1]; [6],0%
same,Population Mitotic Cells (%),[1]; [6],43% and 50%
same,Population Normal (%),[1]; [6],100%
same,Population Pyknosed Nuclei (%),[1]; [6],6% and 13%
same,Population Tubulin-Different-Phenotype (%),[1]; [6],85% and 48%
same,Population Apoptotic (%),[1]; [7],58% and 50%
same,Population Healthy Nuclei (%),[1]; [7],89% and 62%
same,Population Hoechst High Intensity Objects (%),[1]; [7],0%
same,Population Membrane Permeable-Phenotype (%),[1]; [7],0% and 10%
same,Population Mitochondria Different-Phenotype (%),[1]; [7],1% and 0%
same,Population Mitotic Cells (%),[1]; [7],41% and 50%
same,Population Normal (%),[1]; [7],100%
same,Population Pyknosed Nuclei (%),[1]; [7],8% and 12%
same,Population Tubulin-Different-Phenotype (%),[1]; [7],83% and 40%
same,Population Apoptotic (%),[1]; [8],42% and 46%
same,Population Healthy Nuclei (%),[1]; [8],72% and 90%
same,Population Hoechst High Intensity Objects (%),[1]; [8],0%
same,Population Membrane Permeable-Phenotype (%),[1]; [8],2% and 0%
same,Population Mitochondria Different-Phenotype (%),[1]; [8],0%
same,Population Mitotic Cells (%),[1]; [8],57% and 53%
same,Population Normal (%),[1]; [8],100%
same,Population Pyknosed Nuclei (%),[1]; [8],11% and 5%
same,Population Tubulin-Different-Phenotype (%),[1]; [8],60% and 91%
same,Population Apoptotic (%),[1]; [9],50% and 67%
same,Population Healthy Nuclei (%),[1]; [9],73% and 91%
same,Population Hoechst High Intensity Objects (%),[1]; [9],0%
same,Population Membrane Permeable-Phenotype (%),[1]; [9],4% and 0%
same,Population Mitochondria Different-Phenotype (%),[1]; [9],4% and 0%
same,Population Mitotic Cells (%),[1]; [9],50% and 32%
same,Population Normal (%),[1]; [9],100%
same,Population Pyknosed Nuclei (%),[1]; [9],13% and 6%
same,Population Tubulin-Different-Phenotype (%),[1]; [9],63% and 88%
same,Population Apoptotic (%),[2]; [4],15% and 42%
same,Population Fragmented Nuclei (%),[2]; [4],4% and 3%
same,Population Healthy Nuclei (%),[2]; [4],87% and 86%
same,Population Hoechst High Intensity Objects (%),[2]; [4],9% and 4%
same,Population Membrane Permeable-Phenotype (%),[2]; [4],3% and 2%
same,Population Mitochondria Different-Phenotype (%),[2]; [4],11% and 15%
same,Population Mitotic Cells (%),[2]; [4],84% and 57%
same,Population Normal (%),[2]; [4],90% and 95%
same,Population Pyknosed Nuclei (%),[2]; [4],8% and 10%
same,Population Tubulin-Different-Phenotype (%),[2]; [4],50%
same,Total Cell Count,[2]; [4],707 and 682
same,Population Apoptotic (%),[2]; [5],52% and 53%
same,Population Fragmented Nuclei (%),[2]; [5],3% and 4%
same,Population Healthy Nuclei (%),[2]; [5],88% and 81%
same,Population Hoechst High Intensity Objects (%),[2]; [5],8% and 7%
same,Population Membrane Permeable-Phenotype (%),[2]; [5],1% and 2%
same,Population Mitochondria Different-Phenotype (%),[2]; [5],27% and 22%
same,Population Mitotic Cells (%),[2]; [5],47% and 46%
same,Population Normal (%),[2]; [5],91% and 92%
same,Population Pyknosed Nuclei (%),[2]; [5],7% and 14%
same,Population Tubulin-Different-Phenotype (%),[2]; [5],63% and 57%
same,Total Cell Count,[2]; [5],523 and 513
same,Population Apoptotic (%),[2]; [6],36% and 32%
same,Population Fragmented Nuclei (%),[2]; [6],5%
same,Population Healthy Nuclei (%),[2]; [6],89%
same,Population Hoechst High Intensity Objects (%),[2]; [6],7% and 8%
same,Population Membrane Permeable-Phenotype (%),[2]; [6],3% and 1%
same,Population Mitochondria Different-Phenotype (%),[2]; [6],3% and 5%
same,Population Mitotic Cells (%),[2]; [6],63% and 68%
same,Population Normal (%),[2]; [6],92% and 91%
same,Population Pyknosed Nuclei (%),[2]; [6],4% and 5%
same,Population Tubulin-Different-Phenotype (%),[2]; [6],28% and 35%
same,Total Cell Count,[2]; [6],1088 and 1072
same,Population Apoptotic (%),[2]; [7],26% and 51%
same,Population Fragmented Nuclei (%),[2]; [7],7% and 5%
same,Population Healthy Nuclei (%),[2]; [7],87% and 89%
same,Population Hoechst High Intensity Objects (%),[2]; [7],7%
same,Population Membrane Permeable-Phenotype (%),[2]; [7],2% and 3%
same,Population Mitochondria Different-Phenotype (%),[2]; [7],11% and 10%
same,Population Mitotic Cells (%),[2]; [7],73% and 48%
same,Population Normal (%),[2]; [7],92%
same,Population Pyknosed Nuclei (%),[2]; [7],4% and 5%
same,Population Tubulin-Different-Phenotype (%),[2]; [7],53% and 49%
same,Total Cell Count,[2]; [7],768 and 746
same,Population Apoptotic (%),[2]; [8],7% and 15%
same,Population Fragmented Nuclei (%),[2]; [8],16% and 12%
same,Population Healthy Nuclei (%),[2]; [8],80% and 84%
same,Population Hoechst High Intensity Objects (%),[2]; [8],12% and 10%
same,Population Membrane Permeable-Phenotype (%),[2]; [8],6% and 4%
same,Population Mitochondria Different-Phenotype (%),[2]; [8],0% and 1%
same,Population Mitotic Cells (%),[2]; [8],92% and 84%
same,Population Normal (%),[2]; [8],87% and 89%
same,Population Pyknosed Nuclei (%),[2]; [8],2% and 3%
same,Population Tubulin-Different-Phenotype (%),[2]; [8],15% and 19%
same,Total Cell Count,[2]; [8],2930 and 2368
same,Population Apoptotic (%),[2]; [9],10% and 21%
same,Population Fragmented Nuclei (%),[2]; [9],12%
same,Population Healthy Nuclei (%),[2]; [9],84%
same,Population Hoechst High Intensity Objects (%),[2]; [9],11%
same,Population Membrane Permeable-Phenotype (%),[2]; [9],9% and 6%
same,Population Mitochondria Different-Phenotype (%),[2]; [9],0% and 1%
same,Population Mitotic Cells (%),[2]; [9],89% and 78%
same,Population Normal (%),[2]; [9],88%
same,Population Pyknosed Nuclei (%),[2]; [9],2%
same,Population Tubulin-Different-Phenotype (%),[2]; [9],22% and 26%
same,Total Cell Count,[2]; [9],1797 and 1636
same,Population Apoptotic (%),[3]; [4],50% and 47%
same,Population Fragmented Nuclei (%),[3]; [4],10% and 13%
same,Population Healthy Nuclei (%),[3]; [4],79%
same,Population Hoechst High Intensity Objects (%),[3]; [4],0%
same,Population Membrane Permeable-Phenotype (%),[3]; [4],1% and 4%
same,Population Mitochondria Different-Phenotype (%),[3]; [4],0% and 1%
same,Population Mitotic Cells (%),[3]; [4],50% and 52%
same,Population Normal (%),[3]; [4],100%
same,Population Pyknosed Nuclei (%),[3]; [4],10% and 6%
same,Population Tubulin-Different-Phenotype (%),[3]; [4],9% and 5%
same,Total Cell Count,[3]; [4],210 and 248
same,Population Apoptotic (%),[3]; [5],68% and 66%
same,Population Fragmented Nuclei (%),[3]; [5],11% and 13%
same,Population Healthy Nuclei (%),[3]; [5],77% and 78%
same,Population Hoechst High Intensity Objects (%),[3]; [5],0%
same,Population Membrane Permeable-Phenotype (%),[3]; [5],2%
same,Population Mitochondria Different-Phenotype (%),[3]; [5],1% and 5%
same,Population Mitotic Cells (%),[3]; [5],31% and 33%
same,Population Normal (%),[3]; [5],99% and 100%
same,Population Pyknosed Nuclei (%),[3]; [5],11% and 8%
same,Population Tubulin-Different-Phenotype (%),[3]; [5],10% and 11%
same,Total Cell Count,[3]; [5],167 and 173
same,Population Apoptotic (%),[3]; [6],57% and 53%
same,Population Fragmented Nuclei (%),[3]; [6],10% and 14%
same,Population Healthy Nuclei (%),[3]; [6],82% and 80%
same,Population Hoechst High Intensity Objects (%),[3]; [6],0%
same,Population Membrane Permeable-Phenotype (%),[3]; [6],1%
same,Population Mitochondria Different-Phenotype (%),[3]; [6],0% and 1%
same,Population Mitotic Cells (%),[3]; [6],42% and 46%
same,Population Normal (%),[3]; [6],99% and 100%
same,Population Pyknosed Nuclei (%),[3]; [6],6% and 5%
same,Population Tubulin-Different-Phenotype (%),[3]; [6],8% and 3%
same,Total Cell Count,[3]; [6],205 and 242
same,Population Apoptotic (%),[3]; [7],50% and 70%
same,Population Fragmented Nuclei (%),[3]; [7],10% and 15%
same,Population Healthy Nuclei (%),[3]; [7],79% and 78%
same,Population Hoechst High Intensity Objects (%),[3]; [7],0%
same,Population Membrane Permeable-Phenotype (%),[3]; [7],3% and 0%
same,Population Mitochondria Different-Phenotype (%),[3]; [7],0%
same,Population Mitotic Cells (%),[3]; [7],50% and 30%
same,Population Normal (%),[3]; [7],100%
same,Population Pyknosed Nuclei (%),[3]; [7],9% and 5%
same,Population Tubulin-Different-Phenotype (%),[3]; [7],8% and 7%
same,Total Cell Count,[3]; [7],165 and 174
same,Population Apoptotic (%),[3]; [8],50% and 62%
same,Population Fragmented Nuclei (%),[3]; [8],13%
same,Population Healthy Nuclei (%),[3]; [8],80% and 83%
same,Population Hoechst High Intensity Objects (%),[3]; [8],0%
same,Population Membrane Permeable-Phenotype (%),[3]; [8],1% and 2%
same,Population Mitochondria Different-Phenotype (%),[3]; [8],1% and 0%
same,Population Mitotic Cells (%),[3]; [8],50% and 37%
same,Population Normal (%),[3]; [8],99% and 100%
same,Population Pyknosed Nuclei (%),[3]; [8],5% and 3%
same,Population Tubulin-Different-Phenotype (%),[3]; [8],4% and 1%
same,Total Cell Count,[3]; [8],211 and 238
same,Population Apoptotic (%),[3]; [9],44% and 100%
same,Population Fragmented Nuclei (%),[3]; [9],12% and 15%
same,Population Healthy Nuclei (%),[3]; [9],82%
same,Population Hoechst High Intensity Objects (%),[3]; [9],0%
same,Population Membrane Permeable-Phenotype (%),[3]; [9],2% and 0%
same,Population Mitochondria Different-Phenotype (%),[3]; [9],0%
same,Population Normal (%),[3]; [9],100%
same,Population Pyknosed Nuclei (%),[3]; [9],5% and 1%
same,Population Tubulin-Different-Phenotype (%),[3]; [9],3% and 4%
same,Total Cell Count,[3]; [9],178 and 170

# Source: ChEMBL document CHEMBL5303300, “EUbOPEN Chemogenomics Library - Multiplex” (2023)
